Experimental data from different studies.
Compare with care: the assays were run in different laboratories. Values after ≈ are worked out from the molar mass of the structure shown.
Effect on: microbial growth

The MIC of `C[N+](C)(C)CCCc1ccc(Oc2ccc(-c3noc(-c4ccc(O)cc4)n3)cc2)cc1.[I-]` is reported as 16 µg/mL (Enterococcus faecium; broth dilution; 24 h).
The MIC of `CC(=O)Oc1cccc(-n2c(/C=C/c3ccc([N+](=O)[O-])cc3)nc3ccccc3c2=O)c1` is reported as 64 µg/mL (≈ 150 µM) (Enterococcus faecium; broth dilution; NCTC7171).
With `CC(C)Oc1c(NC(=O)c2ccc(NC(=O)c3ccc(NC(=O)[C@H](CC(N)=O)NC(=O)c4ccc(NC(=O)c5ccc(C#N)s5)cc4)cc3)c(OC(C)C)c2O)ccc(C(=O)O)c1O` the MIC was 0.5 µg/mL (≈ 0.561 µM) (Citrobacter freundii; DSM30039).
The MIC of `O=C(O)CCc1ccccc1Oc1ccc(-c2noc(-c3ccc(O)cc3)n2)cc1` is reported as > 32 µg/mL (Enterococcus faecium; broth dilution; 24 h).
For `O=C(O)c1cccc(-n2c(/C=C/c3ccc(Cl)cc3)nc3ccncc3c2=O)c1`, the MIC was > 128 µg/mL (Enterococcus faecium; broth dilution; NCTC7171).
`C/C(=C\c1ccc(C#N)cc1)C(=O)Nc1ccc(C(=O)N[C@@H](CC(N)=O)C(=O)Nc2ccc(C(=O)Nc3ccc(C(=O)Nc4ccc(C(=O)O)cc4)c(O)c3OC(C)C)cc2)cc1` has an MIC of 0.06 µg/mL (≈ 0.0704 µM) (Citrobacter freundii; DSM30039).
For `C[C@@H](O)[C@H]1C(=O)N2C(C(=O)O)=C(S[C@@H]3CN[C@H](C(=O)N(C)C)C3)[C@H](C)[C@H]12`, the MIC was > 64 µg/mL (Citrobacter freundii; broth dilution; clinical isolate).
`O=C(O)Cc1ccc(Oc2ccc(-c3noc(-c4ccc(O)cc4)n3)cc2)cc1` gave an MIC of > 32 µg/mL (Enterococcus faecium; broth dilution; 24 h).
For `CC(C)Oc1c(NC(=O)c2ccc(NC(=O)[C@H](CC(N)=O)NC(=O)c3ccc(NC(=O)c4ccc(C#N)cn4)cc3)cc2)ccc(C(=O)Nc2ccc(C(=O)O)cc2)c1O`, the MIC was ≤ 0.03 µg/mL (Citrobacter freundii; DSM30039).
For `O=C(O)c1cccc(-n2c(/C=C/c3ccc(C#CCO)cc3)nc3ccccc3c2=O)c1`, the MIC was > 128 µg/mL (Enterococcus faecium; broth dilution; NCTC7171).
With `COCCNc1ccc(-c2nc(-c3ccc(Oc4ccccc4)cc3)no2)cc1` the MIC was > 32 µg/mL (Enterococcus faecium; broth dilution; 24 h).
The MIC of `O=C(O)c1cccc(-n2c(/C=C/c3ccc(F)c(F)c3)nc3ccccc3c2=O)c1` is reported as > 128 µg/mL (Enterococcus faecium; broth dilution; NCTC7171).
For `CC(C)Oc1c(-n2cc(-c3ccc(NC(=O)C(CC(N)=O)NC(=O)c4ccc(NC(=O)c5ccc(C#N)cc5)cc4)cc3)nn2)ccc(C(=O)Nc2ccc(C(=O)O)cc2)c1O` (stereo not drawn), the MIC was 0.5 µg/mL (≈ 0.598 µM) (Citrobacter freundii; DSM30039).
`COC(=O)CCNC(=O)c1cccc(-n2c(/C=C/c3ccc(C#N)cc3)nc3ccccc3c2=O)c1` gave an MIC of > 128 µg/mL (Enterococcus faecium; broth dilution; NCTC7171).
For `O=C(O)c1cn(C2CC2)c2cc(N3CCNCC3)c(F)cc2c1=O`, the MIC was 0.63 µg/mL (≈ 1.9 µM) (Mycobacterium intracellulare; broth dilution; ATCC23068).
